bIAP inh = blocks bovine intestinal alkaline phosphatase activity. purified bovine IAP, CDP-star luminescence, 30 min. 190,000 tested, under 10 active. AID 1019. inhibition, % at 20 µM;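 active = over 50% inhibition of intestinal alkaline phosphatase at 20 µM in the single-dose screen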
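test system = bovine IAP enzyme | medium = DEA buffer 100 mM, pH 9.8, with MgCl2 1.0 mM, ZnCl2 0.02 mM | detection = luminescence | dosing = single compound dose of 20 µM, 2% DMSO final | incubation = 30 min reaction at room temperature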
hIAP activ = human IAP activation; activation factor at 10 µM; purified human IAP, CDP-Star luminescence, 30 min; active compounds read high; 1 = vehicle-only enzyme, 0 = enzyme-free background; 330,000 compounds, 0.16% hits;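 active = activation factor of the enzyme at least 2-fold when tested at 20 µM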
Target sequence (P09923 whole entry, looked up): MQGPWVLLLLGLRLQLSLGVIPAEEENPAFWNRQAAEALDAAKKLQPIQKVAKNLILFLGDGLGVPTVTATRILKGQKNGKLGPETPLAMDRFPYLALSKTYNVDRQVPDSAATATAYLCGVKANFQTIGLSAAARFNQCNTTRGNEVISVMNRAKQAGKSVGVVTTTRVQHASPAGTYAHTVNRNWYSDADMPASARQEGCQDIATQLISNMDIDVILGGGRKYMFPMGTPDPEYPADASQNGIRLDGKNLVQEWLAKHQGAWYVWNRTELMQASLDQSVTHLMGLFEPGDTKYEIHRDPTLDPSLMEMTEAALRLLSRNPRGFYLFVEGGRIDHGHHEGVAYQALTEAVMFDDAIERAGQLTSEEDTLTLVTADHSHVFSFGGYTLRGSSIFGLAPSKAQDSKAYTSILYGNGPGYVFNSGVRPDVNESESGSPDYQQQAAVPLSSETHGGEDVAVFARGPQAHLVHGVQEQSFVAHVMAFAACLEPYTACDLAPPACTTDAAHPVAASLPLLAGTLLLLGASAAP
mIAP inh = blocks mouse intestinal alkaline phosphatase; purified mouse IAP, CDP-Star luminescence, 30 min; inhibition, % at 10 µM; 330,000 compounds, 0.2% hits;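 active = inhibition of at least 40% at 10 µM in the primary screen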;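 note: plate controls were DMSO with enzyme for no effect and no enzyme wells for full effect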
mIAP activ = increases mouse intestinal alkaline phosphatase activity | muIAP, CDP-Star luminescence, 30 min; active compounds read high; 1 = vehicle-only enzyme signal, 0 = enzyme-free wells | activation factor at 10 µM | 330,000 compounds, 0.24% hits;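 active = activation factor of at least 2 at 20 µM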
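System: mouse IAP enzyme. Reagent: CDP-Star chemiluminescent phosphatase substrate. Benchmarks: DMSO wells, no-enzyme wells. Times: 30 min enzyme-substrate-compound incubation at room temperature. Detection: luminescence from enzymatic CDP-Star hydrolysis. Doses: test compounds delivered from DMSO solution.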
hIAP inh = blocks human intestinal alkaline phosphatase; AID 2544; inhibition, % at 10 µM; 330,000 compounds, 0.12% hits; P09923; purified IAP, CDP-Star luminescence, 30 min;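 active = inhibition reaching a set limit with compound at 10 µM in the primary screen, cut at about 35% in these data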;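 note: plate controls were DMSO wells with enzyme for no effect and no-enzyme buffer wells for full effect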
bIAP activator = intestinal alkaline phosphatase (bovine) activation. activation factor at 20 µM. 200,000 compounds, 0.17% hits. AID 1016. purified bovine IAP, CDP-star luminescence, 30 min; active compounds read high; fold of DMSO-control signal, blank-subtracted;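 active = activation factor of 2 or more at 20 µM, a signal rise over negative controls twice the positive control's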
hIAP act confirm = human IAP activation confirmation | activation (%Activity, negative = activation), % at 8.3 µM | 880 compounds, 10% hits | shares compounds with hIAP activ | AID 434926 | purified IAP, CDP-Star luminescence, 30 min; active compounds read low;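 active = at least twofold enzyme activation in any of six single-dose repeats, which the averaged readout prints as negative percent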
The depositor's hits bear a star; / = no result given. In the library only some 0.77% were active in any assay of this set; here they are far more common.

SMILES | bIAP inh | hIAP activ | mIAP inh | mIAP activ | hIAP inh | bIAP activator | hIAP act confirm
O=Nc1[nH]c(=O)c(/C=C(\O)c2ccccc2)nc1NO | / | 2.13* | 15.4 | 0.846 | -113.3 | / | -84.9*
CCn1cc(CN2CCN(C)C(CCO)C2)c2ccccc21 (stereo not given) | / | 2.85* | -2.5 | 1.02 | -184.8 | / | 29.1
Cc1cccc(-n2ncc3c(NNC(=O)c4ccco4)ncnc32)c1 | / | 3.47* | 4.1 | 0.959 | -246.8 | / | -74.5*
Cc1ccc2occ(/C=N/NC(=O)c3ccncc3)c(=O)c2c1 | / | 2.31* | 9.7 | 0.903 | -131.3 | / | -30.7
COc1ccc(C)cc1NC(=S)NNC(=O)c1ccccc1Cl | -32.4 | 2.1* | 13.6 | 0.864 | -110.1 | 1.3 | 2.3
O=C(CSc1nnc(NC(=O)c2ccc(S(=O)(=O)N3CCOCC3)cc2)s1)Nc1ccccc1C(F)(F)F | -12.9 | 0.127 | -3.7 | 1.04 | 87.3* | 1.1 | 0.3
NC(=O)c1nc(-c2ccco2)nc2c1[nH]c(=O)n2-c1ccc(Cl)c(Cl)c1 | / | 2.05* | 29.2 | 0.708 | -105.1 | / | -68.5
Cc1ccc(OCc2cc(C(=O)NC3CCCCC3)no2)cn1 | / | 1.17 | -6.0 | 1.06 | -17.3 | / | /
Cc1cc(C(=O)Nc2ccccc2Cl)c2ccccc2n1 | / | 0.619 | -2.7 | 1.03 | 38.1* | / | 6.3
Cc1cc(OCC(=O)Nc2cccc(S(=O)(=O)N3CCCC3)c2)ccc1Cl | / | 1.07 | -41.5 | 1.42 | -7.5 | / | /
COc1ccc(CCNC(=O)Cc2nn(C)c(=O)c3ccccc23)cc1OC | 4.0 | 0.961 | 5.4 | 0.946 | 3.9 | 1 | /
CC1(C)CC(NC(=O)C2CCC(=O)N(C3CC3)C2)CC(C)(C)C1 (stereo not given) | / | 0.92 | 4.4 | 0.956 | 8.0 | / | /
Cc1cc(C)cc(OCC(=O)Nc2ccccc2N2CCCCC2)c1 | 0.0 | 0.971 | 7.6 | 0.924 | 2.9 | 1 | /
O=S(=O)(Nc1nc2ccccc2nc1NCc1ccco1)c1ccc(Cl)cc1 | -14.2 | 1.09 | 10.3 | 0.897 | -8.7 | 1.1 | /
CN1C(=O)/C(=C/c2cc(N=Nc3ccccc3)ccc2O)SC1=S | 28.5 | 0.536 | 40.2* | 0.598 | 46.4* | 0.7 | -53.6
CN(C)c1ccc(N=Nc2ccccc2Br)cc1 | / | 0.58 | 18.5 | 0.815 | 42.0* | / | -103.6*
COc1ccccc1-c1ccc(SCc2ccc(F)cc2)nn1 | 12.2 | 1.02 | -2.6 | 1.03 | -2.0 | 0.9 | /
CCc1ccc(C(C(=O)NCc2ccc(OC)cc2)N(CCOC)C(=O)Cc2cccs2)cc1 (stereo not given) | -19.0 | 0.954 | -25.1 | 1.25 | 4.6 | 1.2 | /
O=C(/C=C/c1ccccc1O)c1ccco1 | / | 0.578 | 22.2 | 0.778 | 42.2* | / | -104.2*
c1ccc2c3c(cc(N4CCOCC4)c2c1)OC1(N2CCOCC2)CCCCC1O3 (stereo not given) | -8.5 | 0.15 | 10.2 | 0.898 | 85.0* | 1.1 | -4.6
Cc1ccc(SC(C)C(=O)Nc2ncn[nH]2)cc1 (stereo not given) | -52.0 | 2.39* | -16.5 | 1.17 | -139.1 | 1.5 | 11.5
COc1ccc(C=C2C(=O)c3ccccc3C2=O)cc1O | / | 0.553 | 23.4 | 0.766 | 44.7* | 0.3 | 56.2
CCC/C=C1/CCCOC(C(=O)NCCNCCO)(C(F)(F)F)C1 (stereo not given) | / | 0.782 | -7.4 | 1.07 | 21.8 | / | /
COCC(=O)NC1CC2CCCC(C1)N2Cc1ccccc1 (stereo not given) | -0.6 | 1.08 | 6.3 | 0.937 | -7.8 | 1 | /
O=C(Nc1ccc(Cl)cc1)c1nc[nH]c1C(=O)NCCCNC(=O)c1[nH]cnc1C(=O)Nc1ccc(Cl)cc1 | / | 2.05* | 15.3 | 0.847 | -105.1 | / | 1.1
CCOc1ccccc1CN1CCC(n2nccc2NC(=O)CCCc2ccccc2)CC1 | / | 3.25* | -44.0 | 1.44 | -225.4 | / | -23.6
C=CCNC(=O)/C(C#N)=C/c1c(N2CCN(c3cccc(Cl)c3)CC2)nc2c(C)cccn2c1=O | / | 0.88 | 6.3 | 0.937 | 12.0 | / | /
CC1=NN(c2ccccc2)C(=O)/C1=C\C=C1\N(C)c2ccccc2C1(C)C | -0.2 | 0.596 | 40.3* | 0.597 | 40.4* | 1 | -24.2
COCCNC(=O)c1ccccc1NC(=O)Cc1ccccc1 | -11.9 | 0.842 | 1.0 | 0.99 | 15.8 | 1.1 | /
Nc1ccc(S(=O)(=O)N2CCc3ccccc32)cc1 | / | 0.619 | -3.2 | 1.03 | 38.1* | / | -25.7
